Source: ChEMBL document CHEMBL1126036, “Quinolone antibacterial agents. Synthesis and structure-activity relationships of a series of amino acid prodrugs of racemic and chiral 7-(3-amino-1-pyrrolidinyl)quinolones. Highly soluble quinolone prodrugs with in vivo pseudomonas activity” (J Med Chem, 1992)
≈ marks a conversion by molar mass, not a printed value.

Assays:
Escherichia coli [1] = assay: In vivo potency against acute systemic infection in mouse caused by Escherichia coli vogel on subcutaneous injection.; type: functional; details: sc, read-out: PD50
Summary of the method: (§1)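 Acute systemic mouse infection. A single subcutaneous dose was injected at the time of challenge. Potency is reported as the median protective dose (PD50, mg/kg), determined by earlier published methods.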

Enterococcus faecalis = assay: In vitro antibacterial activity against gram positive Enterococcus faecalis MGH-2.; type: functional
Streptococcus pneumoniae [2] = assay: In vivo potency against acute systemic infection in mouse caused by Streptococcus pneumoniae SV-1 on oral administration by gavage.; type: functional; details: read-out: PD50
Summary of the method: (§2)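 Acute systemic mouse infection. A single oral dose was given by gavage at the time of challenge. Potency is reported as the median protective dose (PD50, mg/kg), determined by earlier published methods.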

[3] = Solubility (at pH 7.4); type: physicochemical; details: buffer, read-out: S
Summary of the method: (§3)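 Solubility was measured either from HPLC peak areas at equilibrium or by a conventional weight-per-volume method. All solutions were held for 24 h before measurement.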

Enterobacter cloacae = assay: In vitro antibacterial activity against gram negative Enterobacter cloacae MA 2646.; type: functional
[4] = Aqueous solubility; type: physicochemical; details: water (aqueous); read-out: S; summary of the method: as §3
[5] = Solubility (in 0.1 N HCl); type: physicochemical; details: read-out: S; summary of the method: as §3
Klebsiella pneumoniae = assay: In vitro antibacterial activity against gram negative Klebsiella pneumoniae MGH-2.; type: functional
Staphylococcus aureus [6] = assay: In vitro antibacterial activity against gram positive Staphylococcus aureus UC76.; type: functional
Mus musculus [7] = assay: In vivo potency against acute systemic infection in mouse caused by Streptococcus pyogenes C-203 on oral administration by gavage; type: functional; details: read-out: PD50; summary of the method: as §2
Streptococcus pyogenes = assay: In vitro antibacterial activity against gram positive Streptococcus pyogenes C-203.; type: functional
[8] = biological target: DNA gyrase (Escherichia coli) (UniProt P0AES6+P0AES4); assay: In vitro concentration inhibiting DNA gyrase induced cleavage in Escherichia coli H560.; type: functional
Summary of the method: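 DNA gyrase test run as described in earlier work. The value is the drug concentration (µg/mL) needed to cause DNA cleavage.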

Mus musculus [9] = assay: In vivo potency against acute systemic infection in mouse caused by Streptococcus pyogenes C-203 on subcutaneous injection; type: functional; details: sc, read-out: PD50; summary of the method: as §1
[10] = Solubility (at pH 4); type: physicochemical; details: buffer; for solubility: read-out: S; summary of the method: as §3
Pseudomonas aeruginosa = assay: In vitro antibacterial activity against gram negative Pseudomonas aeruginosa UI-18.; type: functional
Providencia rettgeri = assay: In vitro antibacterial activity against gram negative Providencia rettgeri M-1771.; type: functional
Staphylococcus aureus [11] = assay: In vitro antibacterial activity against gram positive Staphylococcus aureus H-228.; type: functional
Streptococcus pneumoniae [12] = assay: In vivo potency against acute systemic infection in mouse caused by Streptococcus pneumoniae SV-1 on subcutaneous injection.; type: functional; details: sc, read-out: PD50; summary of the method: as §1
Escherichia coli [13] = assay: In vivo potency against acute systemic infection in mouse caused by Escherichia coli Vogel on oral administration by gavage.; type: functional; details: read-out: PD50; summary of the method: as §2
Escherichia coli [14] = assay: In vitro antibacterial activity against gram negative Escherichia coli Vogel.; type: functional
Streptococcus pneumoniae [15] = assay: In vitro antibacterial activity against gram positive Streptococcus pneumoniae SV-1.; type: functional
Mus musculus [16] = assay: In vivo potency against acute systemic infection in mouse caused by Pseudomonas aeruginosa. UI-18. on subcutaneous injection.; type: functional; details: sc, read-out: PD50; summary of the method: as §1
Mus musculus [17] = assay: In vivo potency against acute systemic infection in mouse caused by Pseudomonas aeruginosa UI-18 on oral administration by gavage.; type: functional; details: read-out: PD50; summary of the method: as §2

| SMILES | ED50 (Escherichia coli [1]) [mg/kg] | MIC (Enterococcus faecalis) [µg/mL] | ED50 (Streptococcus pneumoniae [2]) [mg/kg] | solubility [3] [µg/mL] | MIC (Enterobacter cloacae) [µg/mL] | solubility [4] [µg/mL] | solubility [5] [µg/mL] | MIC (Klebsiella pneumoniae) [µg/mL] | MIC (Staphylococcus aureus [6]) [µg/mL] | ED50 (Mus musculus [7]) [mg/kg] | MIC (Streptococcus pyogenes) [µg/mL] | Cleavage [8] [µg/mL] | ED50 (Mus musculus [9]) [mg/kg] | MIC (Pseudomonas aeruginosa) [µg/mL] | MIC (Providencia rettgeri) [µg/mL] | MIC (Staphylococcus aureus [11]) [µg/mL] | ED50 (Streptococcus pneumoniae [12]) [mg/kg] | ED50 (Escherichia coli [13]) [mg/kg] | MIC (Escherichia coli [14]) [µg/mL] | MIC (Streptococcus pneumoniae [15]) [µg/mL] | further results |
| --- | --- | --- | --- | --- | --- | --- | --- | --- | --- | --- | --- | --- | --- | --- | --- | --- | --- | --- | --- | --- | --- |
| C[C@H](N)C(=O)N[C@@H]1CCN(c2c(F)c(N)c3c(=O)c(C(=O)O)cn(C4CC4)c3c2F)C1.Cl.O | 0.5 | 0.4 | 18 | 40 | 0.8 | 21000 | 3200 | 0.8 | 0.025 | 20 | 0.2 | 5 | 6.3 | 3.1 | 1.6 | 0.4 | 7.7 | 2.2 | 0.4 | 0.2 | solubility [10]: 71000 µg/mL |
| C[C@H](N)C(=O)NC1CCN(c2cc3c(cc2F)c(=O)c(C(=O)O)cn3C2CC2)C1.Cl.O (stereo not given in full) | 0.5 | 1.6 | > 100 | 270 | 0.8 | > 100000 | > 100000 | 0.8 | 0.4 | > 100 | 0.4 | 1 | 5 | 1.6 | 1.6 | 3.1 | 13 | 5 | 0.4 | 0.4 | solubility [10]: > 100000 µg/mL |
| C[C@H](N)C(=O)N[C@@H]1CCN(c2nc3c(cc2F)c(=O)c(C(=O)O)cn3C2CC2)C1.Cl.O | 0.5 | 3.1 | 40 | 70 | 0.8 | > 200000 | > 200000 | 3.1 | 0.8 | 49 | 0.8 | 1 | 32 | 6.3 | 3.1 | 3.1 | 28 | 2 | 1.6 | 1.6 | solubility [10]: > 200000 µg/mL |
| Cl.NC1CCN(c2cc3c(cc2F)c(=O)c(C(=O)O)cn3C2CC2)C1.O (stereo not given) | 0.5 | 0.1 | 43 |  | 0.025 |  |  | 0.05 | 0.025 | 97 | 0.1 | 0.1 | 11 | 0.1 | 0.1 | 0.2 | 4 | 3 | 0.025 | 0.1 | ED50 (Mus musculus [16]): 5 mg/kg; ED50 (Mus musculus [17]): 49 mg/kg |
| Cl.NCC(=O)NC1CCN(c2c(F)c(N)c3c(=O)c(C(=O)O)cn(C4CC4)c3c2F)C1.O (stereo not given) | 0.4 | 0.4 | 29 | 70 | 0.2 | 17000 | 3500 | 0.4 | 0.1 | 36 | 0.2 | 5 | 8.1 | 1.6 | 0.4 | 0.4 | 16 | 1 | 0.2 | 0.4 | solubility [10]: 69000 µg/mL |
| Cl.Nc1c(F)c(N2CC[C@H](N)C2)c(F)c2c1c(=O)c(C(=O)O)cn2C1CC1.O | 0.4 | 0.025 | 10 | 50 | 0.003 | 2500 | 250 | 0.013 | 0.003 | 18 | 0.013 | 0.1 | 5.5 | 0.025 | 0.025 | 0.006 | 6 | 1.2 | 0.003 | 0.006 | solubility [10]: 2300 µg/mL |
| C[C@H](N)C(=O)N[C@H]1CCN(c2c(F)cc3c(=O)c(C(=O)O)cn(C4CC4)c3c2F)C1.Cl.O | 0.4 | 0.1 | 25 | 70 | 0.1 | 33000 | 5400 | 0.2 | 0.025 |  | 0.1 | 2.5 |  | 0.1 | 0.2 | 0.1 | 9 | 1 | 0.1 | 0.1 | solubility [10]: 19000 µg/mL |
| NC1CCN(c2nc3c(cc2F)c(=O)c(C(=O)O)cn3-c2ccc(F)cc2F)C1 (stereo not given) [TOSUFLOXACIN] | 0.3 | 0.1 (≈ 0.247 µM) | 14 | 100 (≈ 247 µM) | 0.025 (≈ 0.0618 µM) | 650 (≈ 1610 µM) | 400 (≈ 989 µM) | 0.05 (≈ 0.124 µM) | 0.025 (≈ 0.0618 µM) | 5 | 0.05 (≈ 0.124 µM) |  | 3 | 0.4 (≈ 0.989 µM) | 0.1 (≈ 0.247 µM) | 0.05 (≈ 0.124 µM) | 3 | 1 | 0.013 (≈ 0.0322 µM) | 0.025 (≈ 0.0618 µM) | ED50 (Mus musculus [16]): 4 mg/kg; S [10]: 0.55 mg/mL; ED50 (Mus musculus [17]): 6 mg/kg |
